In ChEMBL document CHEMBL1629431, “Synthesis and antitumor activity of some 2, 3-disubstituted quinazolin-4(3H)-ones and 4, 6- disubstituted- 1, 2, 3, 4-tetrahydroquinazolin-2H-ones” (2010) one finds inhibition of growth data, which are given here for 4 molecules.

What all share (format): functional
Assay [1] concerns CCRF-CEM. As to the kind of experiment: Growth inhibition of human CCRF-CEM cells at 10 uM after 48 hrs by coulter counter method. The conditions noted are these: read-out: GI. The method in brief:
(§1)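 Single high-dose NCI 60-cell-line panel screen across nine tumor subpanels. Test solutions (0.2 mL) were added in duplicate to wells holding 1.8 mL of culture at 6 × 10⁴ cells/mL. Controls got PBS and DMSO at identical dilutions. Incubation was 48 h at 37 °C in humidified 5% CO₂. Cells were diluted 10-fold in saline, Coulter-counted and dilution-corrected. Results were expressed as percent growth inhibition versus control.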

The subject of assay [2] is SF-268. As to the kind of experiment: Growth inhibition of human SF268 cells at 10 uM after 48 hrs by coulter counter method. The conditions noted are these: SF-268, 48 h, read-out: GI. The gist of the method:
as §1

For assay [3], the system named is MCF7. In words: Growth inhibition of human MCF7 cells at 10 uM after 48 hrs by coulter counter method. The settings on record: MCF7, 48 h, read-out: GI. The method in brief: as §1
Assay [4] concerns COLO 205. In words: Growth inhibition of human COLO205 cells at 10 uM after 48 hrs by coulter counter method. The settings on record: COLO 205, 48 h, read-out: GI. The gist of the method: as §1
The subject of assay [5] is M14. As to the kind of experiment: Growth inhibition of human M14 cells at 10 uM after 48 hrs by coulter counter method. The conditions noted are these: M14, 48 h, read-out: GI. The method in brief: as §1
Assay [6] deals with SF-539. As to the kind of experiment: Growth inhibition of human SF539 cells at 10 uM after 48 hrs by coulter counter method. The conditions noted are these: SF-539, 48 h, read-out: GI. The method in brief:
as §1

The subject of assay [7] is HOP-92. As to the kind of experiment: Growth inhibition of human HOP92 cells at 10 uM after 48 hrs by coulter counter method. The settings on record: HOP-92, 48 h, read-out: GI. The method in brief: as §1
A short description of assay [8]: Growth inhibition of human Hs 578T cells at 10 uM after 48 hrs by coulter counter method. The conditions noted are these: read-out: GI. The method in brief:
as §1

The test system of assay [9] is T47D. In words: Growth inhibition of human T47D cells at 10 uM after 48 hrs by coulter counter method. The settings on record: read-out: GI. The method in brief: as §1
The test system of assay [10] is SN12C. As to the kind of experiment: Growth inhibition of human SN12C cells at 10 uM after 48 hrs by coulter counter method. The settings on record: read-out: GI. The method in brief: as §1
Assay [11] has as its system CAKI-1. As to the kind of experiment: Growth inhibition of human Caki1 cells at 10 uM after 48 hrs by coulter counter method. The settings on record: CAKI-1, 48 h, read-out: GI. The method in brief: as §1
Assay [12] deals with UACC-62. As to the kind of experiment: Growth inhibition of human UACC62 cells at 10 uM after 48 hrs by coulter counter method. The settings on record: UACC-62, 48 h, read-out: GI. The method in brief: as §1
The test system of assay [13] is OVCAR-8. As to the kind of experiment: Growth inhibition of human OVCAR8 cells at 10 uM after 48 hrs by coulter counter method. The conditions noted are these: OVCAR-8, 48 h, read-out: GI. The gist of the method:
as §1

Assay [14] relates to U-251. In words: Growth inhibition of human U251 cells at 10 uM after 48 hrs by coulter counter method. The conditions noted are these: U-251, 48 h, read-out: GI. The gist of the method: as §1
The test system of assay [15] is 786-0. In words: Growth inhibition of human 786-0 cells at 10 uM after 48 hrs by coulter counter method. The conditions noted are these: 786-0, 48 h, read-out: GI. The gist of the method: as §1
The subject of assay [16] is NCI-H226. In words: Growth inhibition of human NCI-H226 cells at 10 uM after 48 hrs by coulter counter method. The settings on record: NCI-H226, 48 h, read-out: GI. The method in brief:
as §1

The subject of assay [17] is A549. As to the kind of experiment: Growth inhibition of human A549 cells at 10 uM after 48 hrs by coulter counter method. The conditions noted are these: A549, 48 h, read-out: GI. The gist of the method:
as §1

Assay [18] relates to MOLT-4. As to the kind of experiment: Growth inhibition of human MOLT4 cells at 10 uM after 48 hrs by coulter counter method. The settings on record: MOLT-4, 48 h, read-out: GI. The gist of the method: as §1
Assay [19] relates to IGROV-1. As to the kind of experiment: Growth inhibition of human IGROV1 cells at 10 uM after 48 hrs by coulter counter method. The conditions noted are these: IGROV-1, 48 h, read-out: GI. The gist of the method: as §1
Assay [20] relates to MDA-MB-231. In words: Growth inhibition of human MDA-MB-231 cells at 10 uM after 48 hrs by coulter counter method. The settings on record: MDA-MB-231, 48 h, read-out: GI. The gist of the method:
as §1

Assay [21] relates to PC-3. In words: Growth inhibition of human PC3 cells at 10 uM after 48 hrs by coulter counter method. The settings on record: PC-3, 48 h, read-out: GI. The method in brief: as §1
Assay [22] relates to NCI-H522. As to the kind of experiment: Growth inhibition of human NCI-H522 cells at 10 uM after 48 hrs by coulter counter method. The settings on record: NCI-H522, 48 h, read-out: GI. The gist of the method: as §1
Assay [23] relates to HCT-116. As to the kind of experiment: Growth inhibition of human HCT116 cells at 10 uM after 48 hrs by coulter counter method. The conditions noted are these: HCT-116, 48 h, read-out: GI. The gist of the method: as §1
Assay [24] relates to SK-MEL-28. As to the kind of experiment: Growth inhibition of human SK-MEL-28 cells at 10 uM after 48 hrs by coulter counter method. The conditions noted are these: SK-MEL-28, 48 h, read-out: GI. The gist of the method:
as §1

In assay [25] the test system is KM12. In words: Growth inhibition of human KM12 cells at 10 uM after 48 hrs by coulter counter method. The conditions noted are these: KM12, 48 h, read-out: GI. The method in brief:
as §1

Assay [26] relates to SK-MEL-2. In words: Growth inhibition of human SK-MEL-2 cells at 10 uM after 48 hrs by coulter counter method. The conditions noted are these: SK-MEL-2, 48 h, read-out: GI. The method in brief:
as §1

Assay [27] concerns MDA-MB-468. In words: Growth inhibition of human MDA-MB-468 cells at 10 uM after 48 hrs by coulter counter method. The conditions noted are these: MDA-MB-468, 48 h, read-out: GI. The gist of the method: as §1
The test system of assay [28] is SNB-75. As to the kind of experiment: Growth inhibition of human SNB75 cells at 10 uM after 48 hrs by coulter counter method. The conditions noted are these: SNB-75, 48 h, read-out: GI. The gist of the method: as §1
Assay [29] relates to K562. As to the kind of experiment: Growth inhibition of human K562 cells at 10 uM after 48 hrs by coulter counter method. The conditions noted are these: K562, 48 h, read-out: GI. The gist of the method:
as §1

Assay [30] relates to SK-OV-3. In words: Growth inhibition of human SKOV3 cells at 10 uM after 48 hrs by coulter counter method. The settings on record: SK-OV-3, 48 h, read-out: GI. The gist of the method:
as §1

In assay [31] the test system is SR. In words: Growth inhibition of human SR cells at 10 uM after 48 hrs by coulter counter method. The conditions noted are these: read-out: GI. The gist of the method: as §1
Assay [32] has as its system UO-31. In words: Growth inhibition of human UO31 cells at 10 uM after 48 hrs by coulter counter method. The conditions noted are these: UO-31, 48 h, read-out: GI. The method in brief:
as §1

For assay [33], the system named is HT-29. As to the kind of experiment: Growth inhibition of human HT-29 cells at 10 uM after 48 hrs by coulter counter method. The conditions noted are these: HT-29, 48 h, read-out: GI. The method in brief: as §1
For assay [34], the system named is NCI-H23. In words: Growth inhibition of human NCI-H23 cells at 10 uM after 48 hrs by coulter counter method. The settings on record: NCI-H23, 48 h, read-out: GI. The method in brief:
as §1

For assay [35], the system named is HL-60(TB). As to the kind of experiment: Growth inhibition of human HL-60(TB) cells at 10 uM after 48 hrs by coulter counter method. The settings on record: HL-60, 48 h, read-out: GI. The gist of the method: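 Part of the NCI 60-cell-line single-high-dose panel. Cells were seeded at 6 × 10⁴ cells/mL with test solution in duplicate wells, alongside PBS/DMSO controls at identical dilutions. Plates were held 48 h at 37 °C in a humidified 5% CO₂ incubator. Cells were then diluted 10-fold in saline and counted by Coulter counter, with counts corrected for dilution. Results are percent growth of treated cells, reported as GI %.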

The subject of assay [36] is BT-549. As to the kind of experiment: Growth inhibition of human BT549 cells at 10 uM after 48 hrs by coulter counter method. The conditions noted are these: BT-549, 48 h, read-out: GI. The method in brief: as §1
Assay [37] relates to OVCAR-4. In words: Growth inhibition of human OVCAR4 cells at 10 uM after 48 hrs by coulter counter method. The conditions noted are these: OVCAR-4, 48 h, read-out: GI. The method in brief: as §1
The test system of assay [38] is SF-295. In words: Growth inhibition of human SF295 cells at 10 uM after 48 hrs by coulter counter method. The conditions noted are these: SF-295, 48 h, read-out: GI. The gist of the method: as §1

For `COc1ccc(C2NC(=O)Nc3ccc(C(=O)Nc4ccccn4)cc32)cc1` (stereo unspecified), the inhibition of growth at 10 µM in assay [1], in assay [2], in assay [3], in assay [4], in assay [5] and in assay [6] was 30% each time. For the same molecule, the inhibition of growth at 10 µM in assay [7] was determined as 30%; in assay [8], 30%; in [9] it was 37.6%; in [10] it was 30%; in [11], 30%; in [12], 30%. Moreover, the inhibition of growth at 10 µM in assay [13], in assay [14], in assay [15], in [16], in assay [17] and in [18] was 30% in each case. Besides, the inhibition of growth at 10 µM in [19], in [20], in [21], in assay [22], in assay [23] and in [24] was 30% throughout. Further, the inhibition of growth at 10 µM in assay [25], in assay [26], in [27], in assay [28], in assay [29] and in [30] was 30% each time. In addition, the inhibition of growth at 10 µM in assay [31] was found to be 30%; in assay [32] it was 34.3%; in [33], 30%; in assay [34], 30%; in assay [35], 30%; in assay [36], 30%. Besides, in [37], the inhibition of growth at 10 µM is 30%.

With `COc1ccc(C2NC(=O)Nc3ccc(CNc4ccccn4)cc32)cc1` (stereo unspecified), the inhibition of growth at 10 µM in assay [1], in assay [2], in assay [3], in assay [4], in assay [5] and in assay [6] was 30% in each case. The inhibition of growth at 10 µM was determined as 30% in [7]; 30% in assay [8]; 33.1% in [9]; 30% in assay [10]; 30% in assay [11]; 30% in assay [12]. Moreover, the inhibition of growth at 10 µM in assay [13], in assay [14], in [15], in assay [16], in assay [17] and in [18] was 30% throughout. The inhibition of growth at 10 µM in [19] worked out at 30%; in assay [20], 30.2%; in [21], 30%; in assay [22], 30%; in assay [23], 36.8%; in assay [24] it was 30%. Also, the inhibition of growth at 10 µM in assay [25], in [26], in assay [27], in assay [28], in assay [29] and in [30] was 30% throughout. Also, the inhibition of growth at 10 µM in assay [31], in [32], in assay [33], in assay [34], in [35] and in assay [36] was 30% throughout. The inhibition of growth at 10 µM in [37] came out at 30%.

Take `COc1ccc(-n2c(Nc3cc(O)[nH]c(=O)n3)nc3ccccc3c2=O)cc1`: in assay [38], the inhibition of growth at 10 µM worked out at 80.8%.

For the molecule `CCn1c(Nc2cc(O)nc(S)n2)nc2ccccc2c1=O`, the inhibition of growth at 10 µM in [38] was 59.9%.
